Results as given in article PMC6172068 (Cancer Science, 2018).
Marks after values point to notes of the source that are not given here.

Assay: Safety and tolerability
Format: in vivo, Japanese patients
In short: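 In this open-label study, once-daily oral dosing escalated 20–300 mg/d by Bayesian continual reassessment. DLTs were judged from Cycles 0 and 1, and MTD/RD came from the posterior mean DLT rate plus investigator assessment. Treatment-emergent AEs were graded by NCI-CTCAE v4.0 for seriousness, duration and relatedness. The safety analysis set comprised all patients given ≥1 dose.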

## CCc1nc(C(N)=O)c(Nc2ccc(N3CCC(N4CCN(C)CC4)CC3)c(OC)c2)nc1NC1CCOCC1 [gilteritinib]
20 mg (n = 1)
  AEs leading to discontinuation of the study drug: 0 n (%)
  Any AE: 1 (100%) n (%)
  Deaths: 0 n (%)
  Drug-related AE: 1 (100%) n (%)
  Drug-related AEs leading to discontinuation of the study drug: 0 n (%)
  Drug-related grade ≥3 AEs: 0 n (%)
  Drug-related serious AEs: 0 n (%)
  Grade ≥3 AEs: 1 (100%) n (%)
  Serious AE: Acute cholangitis: 0 n (%)
  Serious AE: Bronchopneumonia: 0 n (%)
  Serious AE: Bronchopulmonary aspergillosis: 0 n (%)
  Serious AE: Cardiomyopathy: 0 n (%)
  Serious AE: Device-related infection: 0 n (%)
  Serious AE: Edema: 0 n (%)
  Serious AE: Febrile neutropenia: 0 n (%)
  Serious AE: Increased level of fibrin degradation products: 0 n (%)
  Serious AE: Pneumonia: 0 n (%)
  Serious AE: Sepsis: 0 n (%)
  Serious AE: Subdural hematoma: 0 n (%)
  Serious AEs: 0 n (%)
40 mg (n = 4)
  AEs leading to discontinuation of the study drug: 1 (25%) n (%)
  Any AE: 4 (100%) n (%)
  Deaths: 0 n (%)
  Drug-related AE: 3 (75%) n (%)
  Drug-related AEs leading to discontinuation of the study drug: 1 (25%) n (%)
  Drug-related grade ≥3 AEs: 1 (25%) n (%)
  Drug-related serious AEs: 1 (25%) n (%)
  Grade ≥3 AEs: 2 (50%) n (%)
  Serious AE: Acute cholangitis: 0 n (%)
  Serious AE: Bronchopneumonia: 0 n (%)
  Serious AE: Bronchopulmonary aspergillosis: 0 n (%)
  Serious AE: Cardiomyopathy: 0 n (%)
  Serious AE: Device-related infection: 1 (25%) n (%)
  Serious AE: Edema: 1 (25%) n (%)
  Serious AE: Febrile neutropenia: 0 n (%)
  Serious AE: Increased level of fibrin degradation products: 0 n (%)
  Serious AE: Pneumonia: 1 (25%) n (%)
  Serious AE: Sepsis: 0 n (%)
  Serious AE: Subdural hematoma: 0 n (%)
  Serious AEs: 1 (25%) n (%)
40 mg/d
  AE resulting in permanent discontinuation: pneumonia: 1 n
80 mg (n = 4)
  AEs leading to discontinuation of the study drug: 1 (25%) n (%)
  Any AE: 4 (100%) n (%)
  Drug-related AE: 3 (75%) n (%)
  Drug-related AEs leading to discontinuation of the study drug: 1 (25%) n (%)
  Drug-related grade ≥3 AEs: 1 (25%) n (%)
  Drug-related serious AEs: 1 (25%) n (%)
  Grade ≥3 AEs: 2 (50%) n (%)
  Serious AE: Acute cholangitis: 1 (25%) n (%)
  Serious AE: Bronchopneumonia: 1 (25%) n (%)
  Serious AE: Bronchopulmonary aspergillosis: 0 n (%)
  Serious AE: Cardiomyopathy: 0 n (%)
  Serious AE: Device-related infection: 0 n (%)
  Serious AE: Edema: 0 n (%)
  Serious AE: Febrile neutropenia: 0 n (%)
  Serious AE: Increased level of fibrin degradation products: 0 n (%)
  Serious AE: Pneumonia: 0 n (%)
  Serious AE: Sepsis: 1 (25%) n (%)
  Serious AE: Subdural hematoma: 1 (25%) n (%)
  Serious AEs: 1 (25%) n (%)
80 mg (n = 4), cause of death considered related to the study drug
  Deaths: 1 (25%) ^a n (%)
80 mg/d
  AE resulting in permanent discontinuation: subdural hematoma: 1 n
120 mg (n = 4)
  AEs leading to discontinuation of the study drug: 0 n (%)
  Any AE: 4 (100%) n (%)
  Deaths: 0 n (%)
  Drug-related AE: 4 (100%) n (%)
  Drug-related AEs leading to discontinuation of the study drug: 0 n (%)
  Drug-related grade ≥3 AEs: 1 (25%) n (%)
  Drug-related serious AEs: 0 n (%)
  Grade ≥3 AEs: 2 (50%) n (%)
  Serious AE: Acute cholangitis: 0 n (%)
  Serious AE: Bronchopneumonia: 0 n (%)
  Serious AE: Bronchopulmonary aspergillosis: 0 n (%)
  Serious AE: Cardiomyopathy: 0 n (%)
  Serious AE: Device-related infection: 0 n (%)
  Serious AE: Edema: 0 n (%)
  Serious AE: Febrile neutropenia: 0 n (%)
  Serious AE: Increased level of fibrin degradation products: 0 n (%)
  Serious AE: Pneumonia: 0 n (%)
  Serious AE: Sepsis: 0 n (%)
  Serious AE: Subdural hematoma: 0 n (%)
  Serious AEs: 0 n (%)
120 mg/d
  DLT: grade 3 tumor lysis syndrome: 1 n
200 mg (n = 9)
  AEs leading to discontinuation of the study drug: 2 (22.2%) n (%)
  Any AE: 9 (100%) n (%)
  Deaths: 0 n (%)
  Drug-related AE: 9 (100%) n (%)
  Drug-related AEs leading to discontinuation of the study drug: 1 (11.1%) n (%)
  Drug-related grade ≥3 AEs: 4 (44.4%) n (%)
  Drug-related serious AEs: 2 (22.2%) n (%)
  Grade ≥3 AEs: 7 (77.8%) n (%)
  Serious AE: Acute cholangitis: 0 n (%)
  Serious AE: Bronchopneumonia: 0 n (%)
  Serious AE: Bronchopulmonary aspergillosis: 1 (11.1%) n (%)
  Serious AE: Cardiomyopathy: 1 (11.1%) n (%)
  Serious AE: Device-related infection: 0 n (%)
  Serious AE: Edema: 0 n (%)
  Serious AE: Febrile neutropenia: 1 (11.1%) n (%)
  Serious AE: Increased level of fibrin degradation products: 1 (11.1%) n (%)
  Serious AE: Pneumonia: 0 n (%)
  Serious AE: Sepsis: 0 n (%)
  Serious AE: Subdural hematoma: 1 (11.1%) n (%)
  Serious AEs: 5 (55.6%) n (%)
200 mg/d
  AE resulting in permanent discontinuation: elevated blood creatine phosphokinase: 1 n
200 mg/d, not considered drug-related
  AE resulting in permanent discontinuation: delirium: 1 n
300 mg (n = 2)
  AEs leading to discontinuation of the study drug: 2 (100%) n (%)
  Any AE: 2 (100%) n (%)
  Deaths: 0 n (%)
  Drug-related AE: 2 (100%) n (%)
  Drug-related AEs leading to discontinuation of the study drug: 2 (100%) n (%)
  Drug-related grade ≥3 AEs: 2 (100%) n (%)
  Drug-related serious AEs: 0 n (%)
  Grade ≥3 AEs: 2 (100%) n (%)
  Serious AE: Acute cholangitis: 0 n (%)
  Serious AE: Bronchopneumonia: 0 n (%)
  Serious AE: Bronchopulmonary aspergillosis: 0 n (%)
  Serious AE: Cardiomyopathy: 0 n (%)
  Serious AE: Device-related infection: 0 n (%)
  Serious AE: Edema: 0 n (%)
  Serious AE: Febrile neutropenia: 0 n (%)
  Serious AE: Increased level of fibrin degradation products: 0 n (%)
  Serious AE: Pneumonia: 0 n (%)
  Serious AE: Sepsis: 0 n (%)
  Serious AE: Subdural hematoma: 0 n (%)
  Serious AEs: 0 n (%)
300 mg/d
  AE resulting in permanent discontinuation: elevated lactate dehydrogenase: 1 n
  AE resulting in permanent discontinuation: pneumonia: 1 n
  DLTs: grade 3 elevated blood lactate dehydrogenase, amylase, blood creatine phosphokinase levels, and syncope: 2 n
2 patients
  patients with a dose decrease: 8.3%
7 patients
  patients with dose interruptions: 29.2%
Grade 1-2, N = 24
  Anemia: 0 n (%)
  Bone pain: 1 (4.2%) n (%)
  Constipation: 4 (16.7%) n (%)
  Corneal erosion: 4 (16.7%) n (%)
  Cough: 3 (12.5%) n (%)
  Diarrhea: 6 (25%) n (%)
  Disseminated intravascular coagulation: 1 (4.2%) n (%)
  Dysesthesia: 2 (8.3%) n (%)
  Dysgeusia: 2 (8.3%) n (%)
  ECG prolonged QT interval: 1 (4.2%) n (%)
  Elevated ALT: 2 (8.3%) n (%)
  Elevated AST: 2 (8.3%) n (%)
  Elevated blood creatine phosphokinase: 6 (25%) n (%)
  Elevated blood lactate dehydrogenase: 7 (29.2%) n (%)
  Elevated liver enzymes (ALT, AST, and alkaline phosphatase): 9 (37.5%) n (%)
  Epistaxis: 2 (8.3%) n (%)
  Febrile neutropenia: 2 (8.3%) n (%)
  Headache: 4 (16.7%) n (%)
  Hematoma: 2 (8.3%) n (%)
  Hypertension: 5 (20.8%) n (%)
  Hypokalemia: 2 (8.3%) n (%)
  Hypotension: 2 (8.3%) n (%)
  Hypoxia: 2 (8.3%) n (%)
  Increased amylase: 1 (4.2%) n (%)
  Insomnia: 2 (8.3%) n (%)
  Lung infection: 1 (4.2%) n (%)
  Nausea: 4 (16.7%) n (%)
  Pleural effusion: 3 (12.5%) n (%)
  Pneumonia: 1 (4.2%) n (%)
  Pyrexia: 7 (29.2%) n (%)
  Rash: 3 (12.5%) n (%)
  Renal impairment: 5 (20.8%) n (%)
  Sepsis: 1 (4.2%) n (%)
  Somnolence: 3 (12.5%) n (%)
